According to ChEMBL document CHEMBL1833903, “Isomeric acetoxy analogs of celecoxib and their evaluation as cyclooxygenase inhibitors” (Bioorg Med Chem Lett, 2011):
pIC50: −log10 of the molar value. Activity calls are given as the source filed them. The calls are words filed in the database; no cut-off is given here.

Tests used:
[1] = test system: Rattus norvegicus; experiment: Antiinflammatory activity in po dosed rat assessed as inhibition of carrageenan-induced hind paw edema measured after 3 hrs post dose; assay type: functional
Outline: (§1)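 Male Sprague-Dawley rats; paw edema induced with carrageenan; test compound given orally at the stated dose. Edema inhibition read 3 h after dosing, as a mean of n = 4. ED50 values were derived where determined.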

[2] = biological target: T1, Prostaglandin G/H synthase 1 (Ovis aries, UniProt P05979); experiment: Inhibition of ovine COX1 by enzyme immuno assay
T1 sequence (P05979 whole entry): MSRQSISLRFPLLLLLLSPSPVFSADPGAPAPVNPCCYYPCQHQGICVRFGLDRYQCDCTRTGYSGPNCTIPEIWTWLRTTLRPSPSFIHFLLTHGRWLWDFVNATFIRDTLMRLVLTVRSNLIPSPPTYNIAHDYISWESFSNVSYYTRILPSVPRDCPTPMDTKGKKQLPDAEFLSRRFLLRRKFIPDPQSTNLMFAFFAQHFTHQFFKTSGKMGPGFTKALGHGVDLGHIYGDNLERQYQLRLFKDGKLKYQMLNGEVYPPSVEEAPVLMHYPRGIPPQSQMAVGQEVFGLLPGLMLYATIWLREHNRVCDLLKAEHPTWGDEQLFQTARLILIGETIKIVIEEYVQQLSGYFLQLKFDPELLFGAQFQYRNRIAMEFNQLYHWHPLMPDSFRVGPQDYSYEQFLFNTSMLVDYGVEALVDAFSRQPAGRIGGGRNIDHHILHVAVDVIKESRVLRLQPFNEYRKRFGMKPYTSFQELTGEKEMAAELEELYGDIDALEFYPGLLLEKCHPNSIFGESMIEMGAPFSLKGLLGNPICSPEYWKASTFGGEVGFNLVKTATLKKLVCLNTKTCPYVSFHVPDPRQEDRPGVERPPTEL

[3] = test system: Rattus norvegicus; experiment: Antiinflammatory activity in rat assessed as inhibition of carrageenan-induced hind paw edema at 10 mg/kg, po measured after 3 hrs post dose; assay type: functional, organism-based; parameters: dose 10 mg/kg; outline: as §1
[4] = test system: Rattus norvegicus; experiment: Antiinflammatory activity in rat assessed as inhibition of carrageenan-induced hind paw edema at 50 mg/kg, po measured after 3 hrs post dose; assay type: functional, organism-based; parameters: dose 50 mg/kg; outline: as §1

| SMILES | pIC50 [2] | further results |
| --- | --- | --- |
| CC(C)Cc1ccc(C(C)C(=O)O)cc1 (centres undefined) [IBUPROFEN] |  | ED50 [1]: 67.4 mg/kg |
| CC(=O)Oc1ccc(-c2cc(C(F)(F)F)nn2-c2ccc(S(C)(=O)=O)cc2)cc1 | 4.10 |  |
| CC(=O)Oc1cc(C)ccc1-c1cc(C(F)(F)F)nn1-c1ccc(S(C)(=O)=O)cc1 | < 4.00 |  |
| CC(=O)Oc1cc(-c2cc(C(F)(F)F)nn2-c2ccc(S(C)(=O)=O)cc2)ccc1C |  | inhibition [3]: inactive |
| CC(=O)Oc1cccc(-c2cc(C(F)(F)F)nn2-c2ccc(S(N)(=O)=O)cc2)c1 | < 4.00 |  |
| CC(=O)Oc1cc(-c2cc(C(F)(F)F)nn2-c2ccc(S(N)(=O)=O)cc2)ccc1C | < 4.00 | inhibition [4]: inactive |
| CC(=O)Oc1cc(F)ccc1-c1cc(C(F)(F)F)nn1-c1ccc(S(C)(=O)=O)cc1 | < 4.00 |  |
| CC(=O)Oc1ccccc1C(=O)O [ASPIRIN] |  | ED50 [1]: 129 mg/kg |
| CC(=O)Oc1cccc(-c2cc(C(F)(F)F)nn2-c2ccc(S(C)(=O)=O)cc2)c1 | < 4.00 |  |
| CC(=O)Oc1cc(F)ccc1-c1cc(C(F)(F)F)nn1-c1ccc(S(N)(=O)=O)cc1 | 6.15 | ED50 ([1]; Rattus norvegicus, po, 3 h, read-out: ED50): 42.3 mg/kg |
| Cc1ccc(-c2cc(C(F)(F)F)nn2-c2ccc(S(N)(=O)=O)cc2)c(O)c1 | 4.44 | inhibition [3]: inactive |
| CC(=O)Oc1cc(C)ccc1-c1cc(C(F)(F)F)nn1-c1ccc(S(N)(=O)=O)cc1 | < 4.00 | inhibition [4]: inactive |
| CC(=O)Oc1ccccc1-c1cc(C(F)(F)F)nn1-c1ccc(S(N)(=O)=O)cc1 | < 4.00 |  |
| CC(=O)Oc1ccc(-c2cc(C(F)(F)F)nn2-c2ccc(S(N)(=O)=O)cc2)cc1 | < 4.00 | inhibition [4]: inactive |
